{"data": "Experimental data pooled from the literature", "target": "Acetylcholinesterase (ache, Electrophorus electricus, UniProt O42275)", "effect on": "enzyme activity", "action": "inhibitor", "technique": "Ellman", "note": "Lines come from different studies, so protocols differ."}
{"SMILES": "CC(C)(C)OC(=O)NC1CCCN(C(=O)/C=C/c2ccc(Br)cc2)C1 (stereo not shown)", "IC50 [µM]": "> 50"}
{"SMILES": "COc1cc(/C=C/C(=O)NC2CCN(Cc3ccccc3)CC2)ccc1OC(=O)N(C)C", "IC50 [µM]": 5.2}
{"SMILES": "O=C(O)C(/C=C/c1c(Cl)cccc1Cl)=N\\Nc1nc(-c2ccc(Br)cc2)cs1", "IC50 [µM]": 0.655}
{"SMILES": "COc1ccc(/C=C/C(=O)N2CCCC(NC(=O)OC(C)(C)C)C2)cc1 (stereo not shown)", "IC50 [µM]": "> 50"}
{"SMILES": "COc1ccc(-c2nnc(-c3ccc(OCc4cn(Cc5ccc(C)cc5)nn4)cc3)o2)cc1", "IC50 [µM]": "> 100"}
{"SMILES": "CCN(C)C(=O)Oc1ccc(CCC(=O)N2CCN(Cc3ccccc3)CC2)cc1", "IC50 [µM]": 7.8}
{"SMILES": "Cc1ccc(Cn2cc(COc3ccc(-c4nnc(-c5ccc(F)cc5)o4)cc3)nn2)cc1", "IC50 [µM]": "> 100"}
{"SMILES": "CCN(C)C(=O)Oc1ccc(CCC(=O)N2CCC(CCCc3ccccc3)CC2)cc1OC", "IC50 [µM]": 15.2}
{"SMILES": "CC(C)(C)OC(=O)NC1CCCN(C(=O)/C=C/c2cccc([N+](=O)[O-])c2)C1 (stereo not shown)", "IC50 [µM]": 35.1}
{"SMILES": "CCN(CC)C(=O)Oc1ccc(/C=C/C(=O)NC2CCN(Cc3ccccc3)CC2)cc1OC", "IC50 [µM]": 2.3}
{"SMILES": "COc1ccccc1/C=C/C(=O)N1CCCC(NC(=O)OC(C)(C)C)C1 (stereo not shown)", "IC50 [µM]": "> 50"}
{"SMILES": "O=[N+]([O-])c1ccc(-c2nnc(-c3ccc(OCc4cn(Cc5ccccc5)nn4)cc3)o2)cc1", "IC50 [µM]": "> 100"}
{"SMILES": "CCN(CC)C(=O)Oc1ccc(/C=C/C(=O)NC2CCN(Cc3ccccc3)CC2)cc1", "IC50 [µM]": 4.5}
{"SMILES": "COc1ccc(-c2nnc(-c3ccc(OCc4cn(Cc5ccc(F)cc5)nn4)cc3)o2)cc1", "IC50 [µM]": "> 100"}
{"SMILES": "CC(C)(C)OC(=O)NC1CCCN(C(=O)/C=C/c2ccccc2Br)C1 (stereo not shown)", "IC50 [µM]": 46.3}
{"SMILES": "O=[N+]([O-])c1ccc(-c2nnc(-c3ccc(OCc4cn(Cc5ccc(Cl)cc5)nn4)cc3)o2)cc1", "IC50 [µM]": "> 100"}
{"SMILES": "O=C(O)C(/C=C/c1c(Cl)cccc1Cl)=N\\Nc1nc(-c2ccc(F)cc2)cs1", "IC50 [µM]": 0.299}
{"SMILES": "COc1cc(CCC(=O)N2CCC(Cc3ccccc3)CC2)ccc1OC(=O)N1CCOCC1", "IC50 [µM]": 7.2}
{"SMILES": "COc1ccc(-c2nnc(-c3ccc(OCc4cn(Cc5ccccc5)nn4)cc3)o2)cc1", "IC50 [µM]": "> 100"}
{"SMILES": "COc1ccc(OC)c(/C=C/C(=O)N2CCCC(NC(=O)OC(C)(C)C)C2)c1 (stereo not shown)", "IC50 [µM]": 41.5}
{"SMILES": "O=[N+]([O-])c1ccc(-c2nnc(-c3ccc(OCc4cn(Cc5ccc(Br)cc5)nn4)cc3)o2)cc1", "IC50 [µM]": "> 100"}
{"SMILES": "CN(C)C(=O)Oc1ccc(/C=C/C(=O)NC2CCN(Cc3ccccc3)CC2)cc1", "IC50 [µM]": 5.9}
{"SMILES": "Fc1ccc(Cn2cc(COc3ccc(-c4nnc(-c5ccc(F)cc5)o4)cc3)nn2)cc1", "IC50 [µM]": "> 100"}
{"SMILES": "COc1cccc(/C=C/C(=O)N2CCCC(NC(=O)OC(C)(C)C)C2)c1 (stereo not shown)", "IC50 [µM]": "> 50"}
{"SMILES": "CCN(C)C(=O)Oc1ccc(CCC(=O)N(CC)CC)cc1OC", "IC50 [µM]": 19.5}
